Among the data in ChEMBL document CHEMBL1681709, “Structure-activity relationship studies on 1-(5-carboxyindol-1-yl)-propan-2-one inhibitors of human cytosolic phospholipase A2α: variation of the activated ketone moiety” (Bioorg Med Chem Lett, 2011) are IC50 and inhibition values, retold here.

Experiment [1] is described as follows: Inhibition of human platelet cytosolic phospholipase A2alpha. In short, it runs like this: (§1)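 cPLA2α isolated from human platelets. Reactions were stopped after 60 min with acetonitrile/methanol/0.1 M aqueous EDTA-Na2 containing 4-undecyloxybenzoic acid as internal standard and NDGA as oxygen scavenger. Released arachidonic acid was cleaned up by solid-phase extraction and quantified by RP-HPLC with UV detection at 200 nm. Results are IC50 or % inhibition at 10 μM, as means of at least two independent determinations.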

Another experiment is filed under the species Homo sapiens. The experiment is described as follows: Inhibition of human platelet cytosolic phospholipase A2alpha at 10 uM. The essentials: as §1

Active and inactive are the calls of the source. No cut-off for these calls is given here. Some results are limits rather than exact numbers.

The compound `CCCCCCCCc1ccc(OC/C(Cn2ccc3cc(C(=O)O)ccc32)=N/O)cc1` came in with a half-inhibitory concentration (IC50) in experiment [1] above 10 µM. The same compound yielded an inhibition in the experiment filed under Homo sapiens of 42%.

Turning to `CCCCCCCCc1ccc(OC/C(Cn2ccc3cc(C(=O)O)ccc32)=N\O)cc1`, the IC50 in experiment [1] was above 10 µM. This compound yielded an inhibition in the experiment listed under Homo sapiens of 32%.

On to `CCCCCCCCc1ccc(OCC(Cn2ccc3cc(C(=O)O)ccc32)=NOC)cc1` (mixture of isomers), for which the IC50 in experiment [1] was above 10 µM. In addition, the inhibition in the experiment filed under Homo sapiens was 22%.

In experiment [1], `CCCCCCCCc1ccc(OCC(Cn2ccc3cc(C(=O)O)ccc32)OC(=O)c2ccccc2)cc1` (racemic) gave an IC50 above 10 µM. This compound also gave an inhibition in the experiment filed under Homo sapiens of 18%.

Compound `CCCCCCCCc1ccc(OCC(Cn2ccc3cc(C(=O)O)ccc32)OS(C)(=O)=O)cc1` (racemic) registered an IC50 in experiment [1] above 10 µM. The compound further showed an inhibition in the experiment listed under Homo sapiens of 16%.

In experiment [1], `CCCCCCCCc1ccc(OCC(Cn2ccc3cc(C(=O)O)ccc32)N=[N+]=[N-])cc1` (racemic) came in with a half-inhibitory concentration (IC50) of 4.3 µM.

In turn, `CCCCCCCCc1ccc(OCC(N)Cn2ccc3cc(C(=O)O)ccc32)cc1` (racemic) came in with an IC50 in experiment [1] above 10 µM. This compound also yielded an inhibition in the experiment listed under Homo sapiens of 37%.

`CCCCCCCCc1ccc(OCC(Cn2ccc3cc(C(=O)O)ccc32)NC(=O)OC)cc1` (racemic) had an IC50 in experiment [1] above 10 µM. The same compound had an inhibition in the experiment filed under Homo sapiens of 21%.

The compound `CCCCCCCCc1ccc(OCC(Cn2ccc3cc(C(=O)O)ccc32)NC(=O)Oc2ccccc2)cc1` (racemic) gave an IC50 in experiment [1] of 4.6 µM.

Regarding `CCCCCCCCc1ccc(OCC(Cn2ccc3cc(C(=O)O)ccc32)NC(=O)Oc2ccc(F)cc2)cc1` (racemic), the IC50 in experiment [1] was found to be 1.7 µM.

In experiment [1], `CCCCCCCCc1ccc(OCC(Cn2ccc3cc(C(=O)O)ccc32)NC(=O)Oc2ccc(Cl)cc2)cc1` (racemic) yielded an IC50 above 10 µM. The same compound gave an inhibition in the experiment filed under Homo sapiens of 28%.

As for `CCCCCCCCc1ccc(OCC(Cn2ccc3cc(C(=O)O)ccc32)NC(=O)Oc2ccc(OC)cc2)cc1` (racemic), the IC50 in experiment [1] was above 10 µM. Moreover, the inhibition in the experiment filed under Homo sapiens worked out at 23%.

Turning to `CCCCCCCCc1ccc(OCC(Cn2ccc3cc(C(=O)O)ccc32)NC(=O)Oc2cccc(F)c2)cc1` (racemic), the IC50 in experiment [1] came to 5.1 µM.

`CCCCCCCCc1ccc(OCC(Cn2ccc3cc(C(=O)O)ccc32)NC(=O)Nc2ccccc2)cc1` (racemic): the inhibition result in the experiment filed under Homo sapiens is “inactive”.

Consider `CCCCCCCCc1ccc(OCC(Cn2ccc3cc(C(=O)O)ccc32)NC(=O)Oc2ccccc2Cl)cc1` (racemic), for which, in the experiment filed under Homo sapiens, the inhibition result was “inactive”.

For the compound `CCCCCCCCc1ccc(OCC(Cn2ccc3cc(C(=O)O)ccc32)NC(=O)Oc2ccccc2F)cc1` (racemic), in the experiment filed under Homo sapiens, the inhibition entry is “inactive”.

In the case of `CCCCCCCCc1ccc(OCC(Cn2ccc3cc(C(=O)O)ccc32)NC(=O)Oc2ccccc2OC)cc1` (racemic), the inhibition result in the experiment listed under Homo sapiens is “inactive”.

With `CCCCCCCCc1ccc(OCC(Cn2ccc3cc(C(=O)O)ccc32)NC(=O)c2ccccc2)cc1` (racemic), the inhibition entry in the experiment listed under Homo sapiens was “inactive”.

For `CCCCCCCCc1ccc(OCC(Cn2ccc3cc(C(=O)O)ccc32)NC(C)=O)cc1` (racemic), the inhibition result in the experiment filed under Homo sapiens was “inactive”.

In the case of `CCCCCCCCc1ccc(OCC(Cn2ccc3cc(C(=O)O)ccc32)OC(=O)Nc2ccccc2)cc1` (racemic), the inhibition entry in the experiment listed under Homo sapiens was “inactive”.

For the compound `CCCCCCCCc1ccc(OCC(Cn2ccc3cc(C(=O)O)ccc32)OC(C)=O)cc1` (racemic), the inhibition result in the experiment filed under Homo sapiens was “inactive”.

Turning to `CCCCC/C=C\C/C=C\C/C=C\C/C=C\CCCC(=O)C(F)(F)F` [ARACHIDONYL TRIFLUOROMETHYLKETONE], it took 2.3 µM to reach half-maximal inhibition in experiment [1] (IC50).
